Measurements published in ChEMBL document CHEMBL3612041, “Combating highly resistant emerging pathogen Mycobacterium abscessus and Mycobacterium tuberculosis with novel salicylanilide esters and carbamates” (Eur J Med Chem, 2015).
In brackets after ≈: the same amount, converted by molar mass.

What was measured:
[1] = system: Mycobacterium tuberculosis; assay: Antimycobacterial activity against Mycobacterium tuberculosis H37Rv ATCC 27294 after 28 days by serial dilution method; format: functional
Outline: (§1)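 Serial dilution in in-house Sula semisynthetic medium, pH 6.5. Compounds added as DMSO solutions at 10 doses, final 0.05–100 µg/mL. Incubation at 37 °C, 7 days for M. abscessus and 28 days for M. tuberculosis strains. MIC taken as the lowest concentration giving visible growth inhibition, confirmed by CFU on drug-free Löwenstein-Jensen medium after further equal incubation. Repeated at least twice.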

[2] = Selectivity index, ratio of IC50 for human MONO-MAC-6 cells to MIC for Mycobacterium tuberculosis H37Rv ATCC 27294; format: toxicity; conditions: read-out: Selectivity Index
[3] = Drug level in serum-free RPMI-1640 medium treated with [4-bromo-2-[[4-(trifluoromethyl)phenyl]carbamoyl]phenyl] 5-chloropyrazine-2-carboxylate at 0.75 mg/ml after 29 hrs by ESI-MS spectra analysis; format: physicochemical
[4] = Solubility of the compound in RPMI-1640/Sula media by spectrophotometric analysis; format: physicochemical
Outline: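 Solubility measured under assay conditions in RPMI and Sula media with 1 v/v% DMSO. Undissolved compound removed on a PVDF filter. 120 µL filtrate mixed with 80 µL acetonitrile, and concentration measured spectrophotometrically.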

[5] = system: Mycobacteroides abscessus; assay: Antimycobacterial activity against Mycobacterium abscessus ATCC 19977 after 7 days by serial dilution method; format: functional; outline: as §1
[6] = Selectivity index, ratio of IC50 for human MONO-MAC-6 cells to MIC for Mycobacterium abscessus ATCC 19977; format: toxicity; conditions: read-out: Selectivity Index
[7] = Drug level in serum-free RPMI-1640 medium treated with [4-bromo-2-[[4-(trifluoromethyl)phenyl]carbamoyl]phenyl] N-(3-chloropropyl)carbamate at 0.75 mg/ml after 6 hrs by RP-HPLC analysis; format: physicochemical
[8] = system: MONO-MAC-6; assay: Cytostatic activity against human MONO-MAC-6 cells assessed as cell viability after 16 hrs by MTT assay; format: cell-based; conditions: MONO-MAC-6, 16 h
Outline: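 MonoMac6 cells kept in RPMI-1640 with 10% FCS, 2 mM L-glutamine and gentamycin at 37 °C, 5% CO2. Cells plated 10⁵ per well and treated after 24 h for 16 h in serum-free RPMI (1.0 v/v% DMSO), 5×10⁻² to 10² µM. MTT at 367 µg/mL final for 3.5 h, crystals dissolved in DMSO, OD540 minus OD620. Cytotoxicity % versus untreated control fitted sigmoidally for IC50. Two independent experiments, 4–8 parallels.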

**Q.** Which results are given for O=C(Nc1ccc(C(F)(F)F)cc1)c1cc(Br)ccc1O?
**A.** Activity [1]: 2 CFU; MIC ([1]; Mycobacterium tuberculosis, H37Rv ATCC 27294, 672 h): 1.4 µM (≈ 0.504 µg/mL); selectivity ratio [2]: 5.4; Drug metabolism [3]: metabolite_detected; solubility [4]: < 100 µM; Activity [5]: 0 CFU; MIC ([5]; Mycobacteroides abscessus, ATCC 19977, 168 h): 13.9 µM (≈ 5.01 µg/mL); selectivity ratio [6]: 0.5; Drug metabolism [7]: metabolite_detected; IC50 [8]: 7.6 µM
